Assay results collected from several papers.
Compare with care: the assays were run in different laboratories.
Target: Serine/threonine-protein kinase/endoribonuclease IRE1 (ERN1, Homo sapiens, UniProt O75460)

`Cc1cc(NC(=O)c2cccc3cc(-c4cccc5[nH]nc(N)c45)ccc23)ccc1F` has an activity vs control of 87% (enzyme activity, inhibitor; 0.1 µM).
`Nc1ncnc2occ(-c3ccc(NC(=O)Nc4cc(C(F)(F)F)ccc4F)cc3)c12` gave a remaining signal of 16% (cell-free assay, inhibitor; 20 µM).
`Cc1ccc(C(=O)NCc2ccsc2)cc1C#Cc1cn(C(C)C)c2ncnc(N)c12` has an activity vs control of 100% (enzyme activity, inhibitor; 1 µM).
`CCN1CCN(Cc2ccc(NC(=O)c3ccc(C)c(Oc4ccnc5[nH]ccc45)c3)cc2C(F)(F)F)CC1` gave an inhibition of -12.6% (target engagement in cells, inhibitor, chemoproteomics; Huh-7; 10 µM).
`Cc1ccc(NC(=O)c2ccc(C)c(C(F)(F)F)c2)cc1C#Cc1nn(C2CCC(O)CC2)c2ncnc(N)c12` (stereo not shown) gave a remaining signal of 94% (cell-free assay; 10 µM).
For `CN([C@@H]1CCc2c(CC(=O)O)c3ccccc3n2C1)S(=O)(=O)c1ccc(F)cc1`, the remaining binding was 94% (cell-free assay, competition with immobilised ligand; 1 µM).
`CCCCNc1ncc2c(-c3ccc(F)cc3)nn(C[C@H]3CC[C@H](N)CC3)c2n1` gave an inhibition of -1.9% (target engagement in cells, inhibitor, chemoproteomics; 20 mM).
`Cc1ccc(C(=O)Nc2ccc(CN3CCN(C)CC3)c(C(F)(F)F)c2)cc1C#Cc1cnc2cccnn12` gave a remaining activity of 81% (enzyme activity, inhibitor; 23.5 nM).
`COc1cc(Cl)c(C(=O)N[C@@H](CN[C@H]2CC[C@@H](N)CC2)Cc2ccc(C#N)cc2)cc1-c1ccc(CN[C@H](C)c2ccc(C)cc2)o1` has a remaining activity of 93% (enzyme activity, inhibitor; 1 µM).
`Cc1sc(C(=O)NC2COC2)cc1-n1cc(NC(=O)Nc2c(F)cccc2Cl)cn1` has a remaining activity of 94.1% (enzyme activity, inhibitor; 10 µM).
With `COc1cccc2c(NCc3ccccc3)nc(-n3c(N)nc4ccccc43)nc12` the inhibition was -6.5% (target engagement in cells, inhibitor, chemoproteomics; 20 mM).
For `CN(c1ccnc(CNc2nc(Nc3ccc4c(c3)CC(=O)N4)ncc2C(F)(F)F)n1)S(C)(=O)=O`, the remaining binding was 49% (cell-free assay, competition with immobilised ligand; 1 µM).
`CN1CC(Oc2cnc(C#N)cc2-c2ccn3nc(NC(=O)C4CC4)cc3c2)C1` gave an inhibition of 4% (enzyme activity, inhibitor; 1 µM).
`O=S(=O)(NC1CCC(c2cc(F)ccc2F)(S(=O)(=O)c2ccc(Cl)cc2)CC1)C(F)(F)F` (stereo not shown) has a remaining binding of 100% (cell-free assay, competition with immobilised ligand; 1 µM).
With `Cc1cnc(NC2CCOCC2)nc1-n1cnc(C(=O)NC(CN)c2cc(F)cc(Cl)c2)c1` (stereo not shown) the remaining activity was 99% (enzyme activity, inhibitor, radiometric; 1 µM).
The remaining activity of `O=C(Nc1cnn(-c2csc(C(=O)NC3COC3)c2)c1)Nc1ccccc1Cl` is reported as 94.3% (enzyme activity, inhibitor; 5 µM).
